Results as given in ChEMBL document CHEMBL3580630, “Design and Synthesis of a Screening Library Using the Natural Product Scaffold 3-Chloro-4-hydroxyphenylacetic Acid” (2015).
Activity calls are given as the source filed them. No cut-off for these calls is given here.

Columns and labels:
[1] = system: Trypanosoma brucei brucei; assay: Antiparasitic activity against bloodstream form of Trypanosoma brucei brucei 427 assessed as inhibition of parasite replication at 10 uM after 72 hrs by resazurin assay relative to control; assay type: functional; conditions: Trypanosoma brucei, 427, 72 h
LNCaP [2] = assay: Cytotoxicity against human LNCAP cells assessed as inhibition of cell proliferation at 10 uM after 72 hrs by Alamar blue assay relative to control; assay type: functional
Plasmodium falciparum = assay: Antiparasitic activity against asexual intraerythrocytic stage of Plasmodium falciparum 3D7 assessed as inhibition of parasite replication at 10 uM after 72 hrs by DAPI staining-based microscopic analysis relative to control; assay type: functional; conditions: 3D7, 72 h
LNCaP [3] = assay: Antilipogenic activity in human LNCAP cells assessed as reduction of cellular neutral lipid level at 10 uM after 48 hrs by nile red staining-based fluorescence microscopic analysis relative to control; assay type: functional, cell-based
Outline: (§1)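 Cells were grown 72 h in phenol-red-free RPMI-1640 with 5% CSS, then exposed 48 h to 10 µM compound in 0.3% DMSO. Controls were DMSO alone (negative) and TOFA (positive). Cells were fixed in 4% paraformaldehyde for 20 min on ice, then stained 20 min at room temperature in the dark with 1.0 µg/mL DAPI and 0.25 µg/mL Nile Red in PBS. Imaging was at 10×. Neutral lipids were read in the Cy3 channel and phospholipids in Cy5, as mean fluorescence intensity per cell (~1500 cells/treatment). Statistics used one-way ANOVA with Dunnett's test.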

PC-3 [4] = assay: Antilipogenic activity in human PC3 cells assessed as reduction of cellular phospholipid level at 10 uM after 48 hrs by nile red staining-based fluorescence microscopic analysis relative to control; assay type: functional, cell-based; outline: as §1
LNCaP [5] = assay: Antilipogenic activity in human LNCAP cells assessed as reduction of cellular phospholipid level at 10 uM after 48 hrs by nile red staining-based fluorescence microscopic analysis relative to control; assay type: functional, cell-based; outline: as §1
PC-3 [6] = assay: Antilipogenic activity in human PC3 cells assessed as reduction of cellular neutral lipid level at 10 uM after 48 hrs by nile red staining-based fluorescence microscopic analysis relative to control; assay type: functional, cell-based; outline: as §1

SMILES	inhibition at 10 µM [1] [%]	inhibition at 10 µM (LNCaP [2]) [%]	inhibition at 10 µM (Plasmodium falciparum) [%]	Activity (LNCaP [3])	Activity (PC-3 [4])	Activity (LNCaP [5])	Activity (PC-3 [6])
CCN(CC)CCNC(=O)Cc1ccc(O)c(Cl)c1	> 50	> 50	> 50				
O=C(Cc1ccc(O)c(Cl)c1)NCCN1CCNCC1	> 50	> 50	> 50				
CN(C)CCNC(=O)Cc1ccc(O)c(Cl)c1	> 50	> 50	> 50				
O=C(Cc1ccc(O)c(Cl)c1)NCCc1ccc(F)cc1	> 50	> 50	> 50				
O=C(Cc1ccc(O)c(Cl)c1)NCCc1cccc(F)c1	> 50	> 50	> 50				
COC(=O)Cc1ccc(O)c(Cl)c1	> 50	> 50	> 50				
O=C(Cc1ccc(O)c(Cl)c1)NCc1cccc(F)c1	> 50	> 50	> 50	Active	Active	Active	Active
CCN(CC)CCCNC(=O)Cc1ccc(O)c(Cl)c1	> 50	> 50	> 50				
O=C(Cc1ccc(O)c(Cl)c1)NCc1ccc(Br)cc1	> 50	> 50	> 50				
O=C(Cc1ccc(O)c(Cl)c1)NCCc1ccccc1F	> 50	> 50	> 50				
CCCCCCCCCCCCCCOc1ccc(C(=O)O)o1				Active	inactive	inactive	Active
O=C(Cc1ccc(O)c(Cl)c1)NCc1ccccc1	> 50	> 50	> 50				
O=C(Cc1ccc(O)c(Cl)c1)NCc1ccccc1F	> 50	> 50	> 50	Active	Active	Active	Active
CC(C)CCNC(=O)Cc1ccc(O)c(Cl)c1	> 50	> 50	> 50				
O=C(Cc1ccc(O)c(Cl)c1)NCc1ccc(F)cc1	> 50	> 50	> 50	Active	Active	Active	Active
CN(C)CCCNC(=O)Cc1ccc(O)c(Cl)c1	> 50	> 50	> 50				
O=C(Cc1ccc(O)c(Cl)c1)NCCc1ccccn1	> 50	> 50	> 50				
O=C(Cc1ccc(O)c(Cl)c1)NCCc1ccc(Br)cc1	> 50	> 50	> 50				
O=C(Cc1ccc(O)c(Cl)c1)NCCc1ccc(Cl)cc1	> 50	> 50	> 50				
O=C(O)Cc1ccc(O)c(Cl)c1	> 50	> 50	> 50				
O=C(Cc1ccc(O)c(Cl)c1)NCc1ccc(Cl)cc1	> 50	> 50	> 50				
O=C(Cc1ccc(O)c(Cl)c1)NCCN1CCOCC1	> 50	> 50	> 50				
O=C(Cc1ccc(O)c(Cl)c1)NCCc1ccccc1	> 50	> 50	> 50				
